Consider 26 compounds from ChEMBL document CHEMBL2417548, “Design and synthesis of novel 3-substituted-indole derivatives as selective H3 receptor antagonists and potent free radical scavengers” (Bioorg Med Chem, 2013).

For series [1], the target named is Histamine H4 receptor (Homo sapiens) (UniProt Q9H3N8). The experiment in a line: Antagonist activity at human histamine H4 receptor expressed in HEK293 cells assessed by forskolin induced cAMP response element activation after 5 hrs by luciferase reporter gene assay. Type of series: functional, cell-based. In outline:
(§1)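 Stable HEK-293 lines co-transfected with human H1, H2 or H4 receptor plus pCRE-Luc (G418 800 µg/mL selection), grown overnight to 90–95% confluence. Cells got 10 µM forskolin plus graded compound concentrations with 5 µM histamine in serum-free DMEM, 5 h at 37 °C. Read-out was firefly luciferase. Triplicate points, three separate experiments.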
(In general: In a reporter assay the amount or activity of a reporter protein is the signal.)

Series [2] concerns the target Histamine H2 receptor (Homo sapiens) (UniProt P25021). The experiment in a line: Antagonist activity at human histamine H2 receptor expressed in HEK293 cells assessed by forskolin induced cAMP response element activation after 5 hrs by luciferase reporter gene assay. The series is classed as functional, cell-based. In outline:
as §1

Series [3] deals with Histamine H1 receptor (Homo sapiens) (UniProt P35367). Description: Antagonist activity at human histamine H1 receptor expressed in HEK293 cells assessed by forskolin induced cAMP response element activation after 5 hrs by luciferase reporter gene assay. The series is classed as functional, cell-based. Summed up: as §1
For series [4], the target named is T1, Histamine H3 receptor (Homo sapiens, UniProt Q9Y5N1). The experiment in a line: Displacement of […] from human histamine H3 receptor expressed in HEK293 cells after 90 to 120 mins by liquid scintillation counting. Type of series: cell-based.
Series [5] has as its target T2, hERG (KCNH2) (Homo sapiens, UniProt Q12809). The experiment in a line: Inhibition of human ERG expressed in HEK293 cells assessed as membrane depolarization at 3 uM by patch-clamp method. The settings on record: HEK293 cells that express hERG. Type of series: cell-based. (In general: Patch clamp records ionic current or voltage across a cell membrane.)
The nature of series [6]: Antioxidant activity assessed as ABTS free radical scavenging activity after 6 mins by spectrophotometry. Type of series: functional. Summed up:
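ABTS (7 mM in water) reacted with 2.45 mM potassium persulfate (final), held in dark at room temperature ≥18 h to form radical cation, then serially diluted. Antioxidant added, mixed by pipette bubbling; absorbance at 415 nm read 6 min after addition, equilibrated at 30 °C. Each treatment repeated three times; melatonin as comparator.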

Series [7] has as its target T1, Histamine H3 receptor. The experiment in a line: Antagonist activity at human histamine H3 receptor expressed in HEK293 cells assessed by forskolin induced cAMP response element activation after 5 hrs by luciferase reporter gene assay. The series is classed as functional, cell-based.
Series [8] deals with T2, hERG (KCNH2). Description: Inhibition of human ERG expressed in HEK293 cells assessed as membrane depolarization at 100 nM by patch-clamp method. Type of series: cell-based. The settings on record: HEK293 cells that express hERG.

Calls of active or inactive are those of the source. The rule behind the calls is not given here.

T1 sequence (Q9Y5N1 whole entry): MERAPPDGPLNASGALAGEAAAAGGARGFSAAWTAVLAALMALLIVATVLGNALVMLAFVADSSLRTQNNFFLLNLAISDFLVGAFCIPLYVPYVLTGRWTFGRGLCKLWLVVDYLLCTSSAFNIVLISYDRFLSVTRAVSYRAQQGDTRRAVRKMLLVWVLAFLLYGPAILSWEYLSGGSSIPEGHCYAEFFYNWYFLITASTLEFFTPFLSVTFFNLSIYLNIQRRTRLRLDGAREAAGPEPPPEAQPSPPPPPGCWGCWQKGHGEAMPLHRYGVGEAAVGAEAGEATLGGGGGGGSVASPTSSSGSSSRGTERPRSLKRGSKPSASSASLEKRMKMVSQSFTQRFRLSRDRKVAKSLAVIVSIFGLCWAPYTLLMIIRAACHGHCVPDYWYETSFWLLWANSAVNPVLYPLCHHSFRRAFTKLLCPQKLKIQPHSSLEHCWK
T2 sequence (Q12809 whole entry): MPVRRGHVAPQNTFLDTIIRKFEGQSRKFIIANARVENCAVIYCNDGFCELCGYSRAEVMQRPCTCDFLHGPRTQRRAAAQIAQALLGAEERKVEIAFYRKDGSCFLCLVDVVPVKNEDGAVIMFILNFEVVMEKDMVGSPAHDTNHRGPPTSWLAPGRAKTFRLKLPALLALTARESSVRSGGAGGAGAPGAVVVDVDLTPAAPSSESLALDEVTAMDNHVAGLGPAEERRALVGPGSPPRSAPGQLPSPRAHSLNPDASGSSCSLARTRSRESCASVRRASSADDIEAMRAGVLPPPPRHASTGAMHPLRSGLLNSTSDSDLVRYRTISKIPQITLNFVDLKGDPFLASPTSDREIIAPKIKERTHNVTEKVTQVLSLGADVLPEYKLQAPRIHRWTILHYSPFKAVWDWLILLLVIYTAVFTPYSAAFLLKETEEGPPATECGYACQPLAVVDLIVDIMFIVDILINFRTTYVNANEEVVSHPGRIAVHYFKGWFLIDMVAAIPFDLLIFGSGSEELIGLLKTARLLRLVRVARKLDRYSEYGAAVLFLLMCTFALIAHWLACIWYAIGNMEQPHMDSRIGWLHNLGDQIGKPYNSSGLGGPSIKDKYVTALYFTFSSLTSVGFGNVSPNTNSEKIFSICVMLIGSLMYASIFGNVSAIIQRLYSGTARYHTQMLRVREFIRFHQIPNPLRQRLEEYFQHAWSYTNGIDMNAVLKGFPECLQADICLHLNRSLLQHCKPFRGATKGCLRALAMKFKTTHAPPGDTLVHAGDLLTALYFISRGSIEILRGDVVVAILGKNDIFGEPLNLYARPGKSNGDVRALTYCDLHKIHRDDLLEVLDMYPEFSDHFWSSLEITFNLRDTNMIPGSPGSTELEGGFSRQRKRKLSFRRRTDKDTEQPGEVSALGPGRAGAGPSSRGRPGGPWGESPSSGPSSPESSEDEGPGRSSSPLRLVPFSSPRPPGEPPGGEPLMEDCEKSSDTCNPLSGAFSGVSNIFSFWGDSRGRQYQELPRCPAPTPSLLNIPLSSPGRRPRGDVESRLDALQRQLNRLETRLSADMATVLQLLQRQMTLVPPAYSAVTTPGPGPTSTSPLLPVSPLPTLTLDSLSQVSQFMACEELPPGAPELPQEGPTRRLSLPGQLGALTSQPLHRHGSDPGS
Sequence of Histamine H4 receptor (Homo sapiens) (Q9H3N8 whole entry): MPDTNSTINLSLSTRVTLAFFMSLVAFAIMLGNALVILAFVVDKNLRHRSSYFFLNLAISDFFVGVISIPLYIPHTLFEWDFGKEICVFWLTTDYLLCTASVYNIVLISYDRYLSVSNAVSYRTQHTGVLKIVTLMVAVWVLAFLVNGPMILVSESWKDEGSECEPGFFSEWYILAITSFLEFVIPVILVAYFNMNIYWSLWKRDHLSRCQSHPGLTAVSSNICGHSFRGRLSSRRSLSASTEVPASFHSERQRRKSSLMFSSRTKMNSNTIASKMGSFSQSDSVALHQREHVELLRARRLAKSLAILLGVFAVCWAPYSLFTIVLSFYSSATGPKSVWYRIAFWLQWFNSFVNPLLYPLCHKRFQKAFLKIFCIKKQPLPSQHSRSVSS
Sequence of Histamine H1 receptor (Homo sapiens) (P35367 whole entry): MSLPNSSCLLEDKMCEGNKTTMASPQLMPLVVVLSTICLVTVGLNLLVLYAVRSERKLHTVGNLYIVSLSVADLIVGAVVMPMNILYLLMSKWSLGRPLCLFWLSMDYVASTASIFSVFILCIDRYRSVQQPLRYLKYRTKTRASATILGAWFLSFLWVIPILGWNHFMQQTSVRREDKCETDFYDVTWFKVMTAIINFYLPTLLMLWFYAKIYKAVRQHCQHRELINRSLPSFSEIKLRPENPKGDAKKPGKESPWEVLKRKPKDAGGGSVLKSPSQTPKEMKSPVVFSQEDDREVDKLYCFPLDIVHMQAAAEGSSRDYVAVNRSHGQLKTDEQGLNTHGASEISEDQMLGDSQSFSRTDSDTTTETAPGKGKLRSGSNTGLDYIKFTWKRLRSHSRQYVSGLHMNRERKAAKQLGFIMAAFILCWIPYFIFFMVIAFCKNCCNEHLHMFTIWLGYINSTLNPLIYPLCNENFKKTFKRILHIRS
Sequence of Histamine H2 receptor (Homo sapiens) (P25021 whole entry): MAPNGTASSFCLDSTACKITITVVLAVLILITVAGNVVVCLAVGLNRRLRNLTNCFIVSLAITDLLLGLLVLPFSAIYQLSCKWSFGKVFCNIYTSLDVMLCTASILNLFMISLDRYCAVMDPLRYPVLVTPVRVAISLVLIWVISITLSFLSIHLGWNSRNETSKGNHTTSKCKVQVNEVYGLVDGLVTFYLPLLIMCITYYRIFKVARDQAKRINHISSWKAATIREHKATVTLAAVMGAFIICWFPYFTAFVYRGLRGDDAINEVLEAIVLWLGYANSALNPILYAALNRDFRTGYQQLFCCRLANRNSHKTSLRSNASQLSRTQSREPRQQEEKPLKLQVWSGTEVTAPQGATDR

What is called Ki is the dissociation constant of the complex between target and ligand, obtained from inhibition or displacement. The low end stands for tighter binding, the high end for weaker binding. The inhibition is the percentage by which the read-out fell short of the control. As a reminder, the IC50 is the concentration that inhibits the measured activity by half. Regarding `c1ccc2c(CCNc3ccc(CN4CCOCC4)cc3)c[nH]c2c1`, the outcome in series [1], in series [2] and in series [3] was inactive. In addition, affinity in series [4] was put at a Ki of 4.26 nM. In series [5], the inhibition at 3 µM came to 54%. The half-maximal inhibitory concentration (IC50) in series [6] was 3050 nM; in series [7], 49 nM.
For the compound `COc1cc(N)c(Cl)cc1C(=O)NC1CCN(CCCOc2ccc(F)cc2)CC1OC` (stereo not drawn) [CISAPRIDE], the inhibition at 0.1 µM in series [8] stood at 89%.
The compound `O=C(Oc1ccc(CN2CCCCC2)cc1)c1c[nH]c2ccccc12` displayed a 50% inhibitory concentration (IC50) in series [7] of 2030 nM.
`O=C(Cc1c[nH]c2ccccc12)Nc1ccc(CN2CCCCC2)cc1`: the IC50 in series [7] stood at 2840 nM.
With `CCN(CC)Cc1ccc(OC(=O)Cc2c[nH]c3ccccc23)cc1`, inhibition in series [7] was half-maximal at 4610 nM (IC50).
The same measure, in the same setting: with `O=C(CCc1c[nH]c2ccccc12)Nc1ccc(CN2CCOCC2)cc1` the figure was greater than 10000 nM.
For `COc1ccc2[nH]cc(CCNC(C)=O)c2c1` [MELATONIN], the IC50 in series [6] is 1920 nM.
`c1ccc2c(CNc3ccc(CN4CCCCC4)cc3)c[nH]c2c1` came in with an IC50 in series [7] of 540 nM.
In turn, `CCN(CC)Cc1ccc(NC(=O)Cc2c[nH]c3ccccc23)cc1` came in with an IC50 in series [7] of 3500 nM.
On to `c1ccc2c(CCNc3ccc(CN4CCCCC4)cc3)c[nH]c2c1`, for which the inhibition at 3 µM in series [5] was found to be 87%. Also, the midpoint of inhibition in series [7], the IC50, lay at 80 nM.
For `O=C(CCc1c[nH]c2ccccc12)Oc1ccc(CN2CCCC2)cc1`, the concentration for half-maximal inhibition (IC50) in series [7] was greater than 10000 nM.
On to `O=C(CCc1c[nH]c2ccccc12)Oc1ccc(CN2CCOCC2)cc1`, for which the IC50 in series [7] was greater than 10000 nM.
Regarding `O=C(Cc1c[nH]c2ccccc12)Nc1ccc(CN2CCOCC2)cc1`, in series [5], the inhibition at 3 µM was 6%. Besides, the IC50 amounted to 4710 nM in series [6] and 2190 nM in series [7].
In turn, `c1ccc2c(CCCNc3ccc(CN4CCOCC4)cc3)c[nH]c2c1` gave a concentration for half-maximal inhibition (IC50) in series [7] of 490 nM.
On the same count and under the same terms, with `CCN(CC)Cc1ccc(NCCc2c[nH]c3ccccc23)cc1` the figure was 290 nM; with `O=C(Cc1c[nH]c2ccccc12)Nc1ccc(CN2CCCC2)cc1`, 1370 nM.
Still for that read-out and setting: with `O=C(Cc1c[nH]c2ccccc12)Oc1ccc(CN2CCCC2)cc1` the figure was 2460 nM; with `CCN(CC)Cc1ccc(OC(=O)CCc2c[nH]c3ccccc23)cc1`, greater than 10000 nM.
Compound `CCN(CC)Cc1ccc(NC(=O)CCc2c[nH]c3ccccc23)cc1` showed a half-maximal inhibitory concentration (IC50) in series [7] greater than 10000 nM.
On to `c1ccc2c(CCNc3ccc(CN4CCCC4)cc3)c[nH]c2c1`, for which the inhibition at 3 µM in series [5] was found to be 73%. In addition, the IC50 in series [7] was found to be 180 nM.
Regarding `O=C(Cc1c[nH]c2ccccc12)Oc1ccc(CN2CCOCC2)cc1`, the inhibition at 3 µM in series [5] turned out to be 12%. Further, the concentration for half-maximal inhibition (IC50) in series [6] worked out at 5320 nM; in series [7], 790 nM.
`O=C(CCc1c[nH]c2ccccc12)Oc1ccc(CN2CCCCC2)cc1`: the IC50 in series [7] is greater than 10000 nM.
Same read-out and setting: under `O=C(Nc1ccc(CN2CCCCC2)cc1)c1c[nH]c2ccccc12` stands 1210 nM; under `O=C(CCc1c[nH]c2ccccc12)Nc1ccc(CN2CCCC2)cc1`, greater than 10000 nM; under `O=C(CCc1c[nH]c2ccccc12)Nc1ccc(CN2CCCCC2)cc1`, greater than 10000 nM.
In series [7], `O=C(Cc1c[nH]c2ccccc12)Oc1ccc(CN2CCCCC2)cc1` showed an IC50 of 1040 nM.
